Several values for one entry are separate records, joined by “and”; a condition that tells them apart may be missing. Equal values may be shown once.
Assays:
[1] = Formalin, ethanol and freezing effects on renal crystals; parameters: species or system rat
In short: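 Fresh kidney wet-mounts with crystal rank 4–5 were flooded with 10% neutral buffered formalin and photographed repeatedly. Times were 0, 1, 2, 3 and 24 h for melamine-exposed kidney and 0, 10, 20, 30 min and 1 h for cyanuric acid-exposed kidney. Sections in 100% ethanol were checked daily for up to 6 days. Frozen tissue, either freeze–thawed or held at −70 °C, was cut into 6 μm cryosections, unstained or unfixed H&E.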

[2] = tested on: pregnant rats; test: Reproductive indices at necropsy; type: in vivo, rat
In short: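 Time-pregnant rats were gavaged daily for 10 days from GD10 with 1% CMC-Na or 1000 mg/kg BW/day test compound. At necropsy the gravid uterus was removed whole and weighed, and corpora lutea, implants, and early and late deaths were recorded. Groups were compared against both control and the other triazine group.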

[3] = Weight gains, feed and water consumption of gavaged rats; type: in vivo, rat; details: for Total feed consumption (g ± SEM) / Total water consumption (g ± SEM): 1000 mg/kg BW/day
In short: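 Rats were housed singly at 18–26 °C, 40–70% RH and 12 h light/dark, with feed and water ad libitum. They were gavaged for 10 days from GD10 with vehicle (1% CMC-Na) or 1000 mg/kg BW/day test compound. Fluid intake was measured every 3 days and feed every 7 days. For dams, adjusted gain = GD20 body weight minus gravid uterus weight and GD10 weight.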

[4] = oral, female rats; ref Jacob et al., 2012; cited from earlier work
[5] = Serum triazine analysis by LC-MS/MS; type: in vivo; details: pregnant female rats, individual rat; label = dose group; LOD 0.4 μg/mL
In short: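 Serum was collected from each rat after 10 daily gavages of 1000 mg/kg BW/day test compound or vehicle. Melamine and cyanuric acid were quantified by a previously published LC-MS/MS method, validated with pre-spiked serum samples at several fortification levels. Natural-log serum concentrations were compared between pregnant and non-pregnant rats by two-sided t-test (p ≤ 0.05).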

[6] = Serum chemistry, renal function; type: in vivo, rat; details: for Blood urea nitrogen (mean ± SEM) / Creatinine (mean ± SEM) / Uric acid (mean ± SEM): serum
In short: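 Serum was taken from pregnant and non-pregnant rats after 10 days of gavage with vehicle or 1000 mg/kg BW/day test compound. Samples were brought to room temperature. BUN, creatinine and uric acid were measured on a benchtop veterinary chemistry analyser. Results were compared with control and the other treated group.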

[7] = tested on: kidney; test: Kidney wet-mount analysis for renal crystals; type: in vivo, rat; details: pregnant and non-pregnant combined, wet-mount
In short: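 After 10 days of gavage at 1000 mg/kg BW/day, a thin fresh renal slice spanning cortex and medulla was weighed. It was compressed between two slides with a coverslip and examined fresh by light microscopy. Crystals were ranked on a subjective 0–5 scale; some views used polarised light.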

[8] = tested on: kidney and bladder; test: Histopathology of kidney and bladder; type: in vivo, rat
[9] = Body weight and organ weights standardized to body weight; type: in vivo, rat; details: for GD20 Body weight (g ± SEM) / Heart weight standardized to body weight (% ± SEM) / Left kidney weight standardized to body weight (% ± SEM) / Liver weight standardized to body weight (% ± SEM) / Right kidney weight standardized to body weight (% ± SEM) / Spleen weight standardized to body weight (% ± SEM) / Paired kidney weight standardized to body weight (% ± SEM): 1000 mg/kg BW/day; for Paired kidney weight standardized to body weight (% ± SEM): group mean, 1000 mg/kg/day
[10] = Amniotic fluid triazine analysis by LC-MS/MS; type: in vivo, rat; details: pregnant female rats, pooled by dam; label = dose group; LOD 0.4 μg/mL
In short: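 Amniotic fluid came from GD20 dams gavaged for 10 days with vehicle or 1000 mg/kg BW/day test compound. Melamine and cyanuric acid were measured by a previously published LC-MS/MS method, validated with pre-spiked amniotic fluid. Serum-to-amniotic fluid Pearson correlations were run only on rats with both samples (p ≤ 0.05).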

[11] = tested on: rats; test: Clinical observations and survival; type: in vivo, rat; details: pregnant and non-pregnant rats; 1000 mg/kg BW/day
In short: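 Female rats, time-pregnant or non-pregnant, were weight-stratified and randomised from GD10. They were gavaged each morning for 10 days with 1% CMC-Na vehicle or 1000 mg/kg BW/day test compound at 1 mL/100 g (n = 11/group; pregnant high-triazine group n = 13). Observations were made at least twice on day 1, then at least daily, covering skin, fur, eyes, mucosa, autonomic/CNS signs and behaviour. Animals removed early were counted as deaths.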

[12] = tested on: fetuses; test: Fetal data; type: in vivo, rat; details: dams, 1000 mg/kg BW/day, GD20
In short: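 Dams were dosed by gavage (1000 mg/kg BW/day or 1% CMC-Na vehicle) for 10 days from GD10. At GD20 necropsy, the gravid uterus was removed whole and weighed. Each viable fetus was recorded for uterine position, sex, weight, crown-rump length and external abnormalities. Runts were defined as below 70% of the control litter average weight by gender.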

[13] = dams, 1000 mg/kg BW/day, necropsy GD20
[14] = not pregnant rats, 1000 mg/kg BW/day
[15] = pregnant and non-pregnant pooled
[16] = pregnant rats, 1000 mg/kg BW/day

Oc1nc(O)nc(O)n1 [CYA, cyanuric acid]
Stability of crystals to freeze–thaw cycles ([1]; frozen kidney tissue, CYA stable if held at −70 °C): dissolved | Time at which almost all crystals were gone in formalin ([1]; kidney wet-mount sections): 30 min | Effect on reproductive indices compared with controls ([2]; 1000 mg/kg BW/day): did not appear to have an effect | No. corpea lutea (mean ± SEM) ([2]; dams, 1000 mg/kg BW/day gavage GD10-20, necropsy GD20): 15.1 ± 0.5 | Early and late deaths (mean% of implants ± SEM) [2, 13]: 3.4 ± 1.6 % of implants | Early deaths (mean% of implants ± SEM) [2, 13]: 1.3 ± 0.9 % of implants | Implant efficiency (mean% ± SEM) [2, 13]: 90.7 ± 3.0% | Late deaths (mean% of implants ± SEM) [2, 13]: 2.0 ± 1.6 % of implants | No. fetuses alive (mean ± SEM) [2, 13]: 13.2 ± 0.6 | No. implants (mean ± SEM) [2, 13]: 13.6 ± 0.5 | Percent alive both genders (mean% ± SEM) [2, 13]: 96.7 ± 1.6% | Percent live females (mean% ± SEM) [2, 13]: 40.7 ± 3.8% | Total feed consumption (g ± SEM) ([3]; not pregnant rats): 158.6 ± 8.8 g | Total water consumption (g ± SEM) ([3]; not pregnant rats): 264 ± 21.2 g | Total bw gain (g ± SEM) ([3]; not pregnant rats, 1000 mg/kg BW/day gavage 10 days, brackets indicate negative): 16.0 ± 4.1 g | Total feed consumption (g ± SEM) ([3]; pregnant rats): 220.1 ± 5.4 g | Total water consumption (g ± SEM) ([3]; pregnant rats): 353.6 ± 17.5 g | Total bw gain (g ± SEM) ([3]; pregnant rats, 1000 mg/kg BW/day gavage GD10-20): 94.2 ± 3.3 g | Area under the curve (AUC) [4]: 1375 ng·h/mL | Half-life [4]: 59.4 min | MEL concentration, Serum [5]: <LOD | Effect on uric acid serum levels versus control rats ([6]; 1000 mg/kg BW/day): did not appear to have an effect | Mean BUN of treated rats with renal crystals ([6]; 4 rats (2 pregnant and 2 non-pregnant)): 31 mg/dL | Blood urea nitrogen (mean ± SEM) [6, 14]: 17.82 ± 2.33 mg/dL | Creatinine (mean ± SEM) [6, 14]: 0.59 ± 0.07 mg/dL | Uric acid (mean ± SEM) [6, 14]: 5.26 ± 0.27^& mg/dL | Mean BUN of the other treated rats (without crystals) [6, 15]: 15 mg/dL | Mean creatinine of treated rats with crystals [6, 15]: 1.1 mg/dL | Mean creatinine of treated rats without crystals [6, 15]: 0.5 mg/dL | Blood urea nitrogen (mean ± SEM) [6, 16]: 17.45 ± 2.26 mg/dL | Creatinine (mean ± SEM) [6, 16]: 0.59 ± 0.07 mg/dL | Uric acid (mean ± SEM) [6, 16]: 3.37 ± 0.28 mg/dL | Treated rats that developed renal crystals (percent) ([7]; MEL n = 24, CYA n = 22): 18% | Number of treated rats that developed renal crystals ([7]; MEL of 24, CYA of 22): 4 | Number of rats with epithelial necrosis in the bladder ([8]; MEL: pregnant rats, minimal to marked, CYA: 1 pregnant, 2 non-pregnant, mild): Three | Number of rats with tubular dilation and necrosis ([8]; kidney, H&E, of 22 treated rats): 5 | GD20 Body weight (g ± SEM) ([9]; not pregnant rats): 234.3 ± 4.5 g | Heart weight standardized to body weight (% ± SEM) ([9]; not pregnant rats): 0.38 ± 0.01% | Left kidney weight standardized to body weight (% ± SEM) ([9]; not pregnant rats): 0.43 ± 0.02% | Liver weight standardized to body weight (% ± SEM) ([9]; not pregnant rats): 3.48 ± 0.07 % | Right kidney weight standardized to body weight (% ± SEM) ([9]; not pregnant rats): 0.45 ± 0.03% | Spleen weight standardized to body weight (% ± SEM) ([9]; not pregnant rats): 0.23 ± 0.02% | Paired kidney weight standardized to body weight (% ± SEM) ([9]; not pregnant rats): 0.88% and 0.88 ± 0.05% | GD20 Body weight (g ± SEM) ([9]; pregnant rats): 351.3 ± 6.1 g | Heart weight standardized to body weight (% ± SEM) ([9]; pregnant rats): 0.30 ± 0.01% | Left kidney weight standardized to body weight (% ± SEM) ([9]; pregnant rats): 0.28 ± 0.02% | Liver weight standardized to body weight (% ± SEM) ([9]; pregnant rats): 3.58 ± 0.09% | Right kidney weight standardized to body weight (% ± SEM) ([9]; pregnant rats): 0.30 ± 0.01% | Spleen weight standardized to body weight (% ± SEM) ([9]; pregnant rats): 0.17 ± 0.01% | Paired kidney weight standardized to body weight (% ± SEM) ([9]; pregnant rats): 0.58% and 0.58 ± 0.03% | Standardized paired kidney weight of individual rats with renal crystals ([9]; two non-pregnant rats with crystals, both the same value): 1.22% | Standardized paired kidney weight of individual rats with renal crystals ([9]; two pregnant rats with crystals): 0.74% and 0.77% | MEL concentration, Amniotic Fluid [10]: <LOD | Maternal health during 10 day dosing period [11]: no treatment related health effects | Average crown rump length (mean cm ± SEM) [12]: 4.10 ± 0.02 cm | Average fetal body weight (g ± SEM) [12]: 4.06 ± 0.05 g | Litter size (mean ± SEM) [12]: 13.2 ± 0.6

— article PMC11421684 (Food and chemical toxicology : an international journal …, 2014)
